ChEMBL document CHEMBL1122171, “Hypobetalipoproteinemic agents. 3. Variation of the polycyclic portion of 4-(1-adamantyloxy)aniline” (1982)

Legend:
Format in all cases: functional
[1] = Ratio of heparin precipitating lipoproteins level to cholesterol level was determined
Summary of the method: (§1)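 Cholesterol-cholic acid fed rats given each compound at 50 (mg/kg)/day in 0.25% aqueous methylcellulose vehicle. Serum total cholesterol, heparin precipitating lipoproteins (HPL) and HPL/cholesterol ratio measured. Values expressed as T/C, the treated-group mean divided by the control mean. Significance vs control set at p < 0.05. Food intake and weight gain monitored. Active compounds retested for confirmation.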

[2] = test system: Rattus norvegicus; test: Hypobetalipoproteinemic activity was determined in diet-induced hypercholesterolemic rats at a dose of 0.17 (mmol/kg)/day (heparin precipitating lipoproteins level was determined); summary of the method: as §1
[3] = test system: Rattus norvegicus; test: Hypobetalipoproteinemic activity was determined in diet-induced hypercholesterolemic rats at a dose of 0.17 (mmol/kg)/day (total cholesterol level was determined); summary of the method: as §1
[4] = test system: Rattus norvegicus; test: Hypobetalipoproteinemic activity was determined in diet-induced hypercholesterolemic rats at a dose of 0.22 (mmol/kg)/day (heparin precipitating lipoproteins level was determined); summary of the method: as §1
[5] = test system: Rattus norvegicus; test: Hypobetalipoproteinemic activity was determined in diet-induced hypercholesterolemic rats at a dose of 0.22 (mmol/kg)/day (total cholesterol level was determined); summary of the method: as §1
[6] = test system: Rattus norvegicus; test: Hypobetalipoproteinemic activity was determined in diet-induced hypercholesterolemic rats at a dose of 0.19 (mmol/kg)/day (total cholesterol level was determined); summary of the method: as §1
[7] = test system: Rattus norvegicus; test: Hypobetalipoproteinemic activity was determined in diet-induced hypercholesterolemic rats at a dose of 0.19 (mmol/kg)/day (heparin precipitating lipoproteins level was determined); summary of the method: as §1
[8] = test system: Rattus norvegicus; test: Hypobetalipoproteinemic activity was determined in diet-induced hypercholesterolemic rats at a dose of 0.18 (mmol/kg)/day (heparin precipitating lipoproteins level was determined); summary of the method: as §1
[9] = test system: Rattus norvegicus; test: Hypobetalipoproteinemic activity was determined in diet-induced hypercholesterolemic rats at a dose of 0.18 (mmol/kg)/day (total cholesterol level was determined); summary of the method: as §1

Question: Which Ratio [1] does the source give for Nc1ccc(OC23CCCCC2CCCC3)cc1 (stereo in doubt; 14) here?
Answer: 0.97

Question: For CCCCCCCC(C)(C)Oc1ccc(N)cc1.Cl, which T/C [2] is on record?
Answer: 0.84

Question: And the T/C [3]?
Answer: 0.98

Question: And the Ratio [1]?
Answer: 0.86

Question: For CCCC(C)(C)Oc1ccc(N)cc1.Cl, which T/C [4] is on record?
Answer: 0.78

Question: What about the T/C [5] of the same compound?
Answer: 0.84

Question: What about the Ratio [1] of the same compound?
Answer: 0.92

Question: With Nc1ccc(OC23CC4C5CC6CC4C(C2)C(C6)C5C3)cc1 as the compound, how does the T/C [2] read?
Answer: 0.19

Question: And the T/C [3]?
Answer: 0.31

Question: And the Ratio [1]?
Answer: 0.62

Question: What does the source list for CCCCCC(C)(C)Oc1ccc(N)cc1.Cl?
Answer: T/C [6]: 1.02; T/C [7]: 0.96; Ratio [1]: 0.94

Question: Which Ratio [1] does the source give for Nc1ccc(OC23CCCCC2CCCC3)cc1 (stereo in doubt; 17) here?
Answer: 0.9

Question: Which T/C [2] does the source give for Nc1ccc(OC23CC4CC5C6CC(CC52)CC3C6C4)cc1 here?
Answer: 0.35

Question: What about the T/C [3] of the same compound?
Answer: 0.53

Question: What about the Ratio [1] of the same compound?
Answer: 0.66

Question: What does the source list for Cl.Nc1ccc(OC23CCCCC2CCCC3)cc1 (stereo in doubt; 17)?
Answer: T/C [8]: 1.24; T/C [9]: 1.38

Question: Which T/C [8] does the source give for Cl.Nc1ccc(OC23CCCCC2CCCC3)cc1 (stereo in doubt; 14) here?
Answer: 0.89

Question: What about the T/C [9] of the same compound?
Answer: 0.92
